The RNAGym collection of RNA variant scans (doi:10.1126/science.aae0568)
Variants at the floor of the assay were thinned out.

B1: tRNA (parent)
chain: GUUCCGUUGGCGUAAUGGUAACGCGUCUCCCUCCUAAGGAGAAGACUGCGGGUUCGAGUCCCGUACGGAACG

Variants of: B1
Test: yeast fitness relative to wild type (ratio to wild type); higher = fitter; tRNA-Arg(CCU), competitive growth, 37 C, YPD
How it was run: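 Variants of the tRNA-Arg(CCU) gene, chemically synthesised with a 3% per-site mutation rate at 69 sites, were placed at the native genomic locus in Saccharomyces cerevisiae. The pooled strains were competed in YPD at 37°C for 24 hours in six parallel replicates. Gene amplicons from the start population and from each end population were read by 100-nucleotide paired-end sequencing. Darwinian fitness relative to wild type came from changes in genotype frequencies; genotypes needed ≥ 100 starting reads, and estimates < 0.5 were set to 0.5.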

Row | Variant | yeast fitness
1 | G25A C27G | 0.78
2 | G25A A37C G38C C60U C62U A69U | ≤ 0.5
3 | C24U A43U U47G G67A | 0.53
4 | C24U C30U A40C G68C | 0.545
5 | C24U U35C G38C | 0.677
6 | C24U C31G A65U | 0.508
7 | C24U A43U | 1.01
8 | C24U C34U A57U C60U | ≤ 0.5
9 | C24U U26G G41A A57U | 0.641
10 | C24U U26G A43G | 0.727
11 | C24U C49U U54G | 0.588
12 | C24U G44C C62U | 0.784
13 | C24U C29A U32A C46G A70U | ≤ 0.5
14 | G25A A43G C49U U64C | 0.924
15 | C24U C66G G68C | ≤ 0.5
16 | G25A A42G U59C | ≤ 0.5
17 | C24U C29U A42G U59A C61U | ≤ 0.5
18 | C24U C31G C61G | 0.513
19 | G25A A40U A42C A45U U47C A65G | 0.664
20 | G25A A40C C46U C55U | 0.672
21 | C24U C30G C31A A43G | ≤ 0.5

Row | Variant | yeast fitness
22 | C24U C66U | 0.794
23 | C24U C31U | 0.96
24 | C24U C31G | 0.845
25 | C24U G41A C61G | 0.587
26 | C24U C46G | 1.01
27 | C24U C46A | 0.925
28 | C24U C46U | 0.983
29 | C24U G58A C62U G63A | ≤ 0.5
30 | C24U U47C | 0.997
31 | C24U U32A C33G | ≤ 0.5
32 | G25A A45G G48A G50C A69C | ≤ 0.5
33 | C24U A57G C61G | ≤ 0.5
34 | C24U A69C A70C | 0.536
35 | G25A A37U G41A C62G | ≤ 0.5
36 | C24U C30U C49U U53C | ≤ 0.5
37 | C24U G25A C30U G50A G56A | ≤ 0.5
38 | C24U C31A C34U | ≤ 0.5
39 | C24U C34U G58A | ≤ 0.5
40 | C24U C34G G51A | 0.663
41 | G25A C27G G67C | ≤ 0.5
42 | C24U C29U A36U A70C | ≤ 0.5

Row | Variant | yeast fitness
43 | C24U C30U C31G A57G | 0.576
44 | G25A C27G C29G C46A A65G C66U | ≤ 0.5
45 | G25A A43U U54A | 0.565
46 | C24U C30U A57G C66U | 0.538
47 | C24U A57U | 0.641
48 | C24U A57C | 0.601
49 | C24U A57C C60U G67C | ≤ 0.5
50 | C24U C34G G56A | ≤ 0.5
51 | C24U C31U U54A | ≤ 0.5
52 | C24U C61U A70C | 0.714
53 | C24U C46U A65U | 0.714
54 | G25A C27U A36U | 0.53
55 | C24U A70U | 0.881
56 | G25A A40G C55G | ≤ 0.5
57 | C24U C55A | 0.655
58 | G25A C30U A43G G52A | 0.701
59 | C24U G44A C55G G56A A57U | 0.79
60 | C24U U64G | 0.691
61 | C24U U64A | 0.822
62 | C24U U64C | 0.925
63 | C24U A45U G58A | 0.647

Row | Variant | yeast fitness
64 | C24U C33A U47C | 0.516
65 | C24U U32G A40U U64G | 0.593
66 | G25A C27G C46G C61A | ≤ 0.5
67 | C24U G58C A65U | 0.644
68 | C24U U26C | 0.986
69 | C24U U26A | 0.938
70 | C24U U26G | 0.987
71 | C24U U47C U59C | 0.684
72 | C24U U26G C30U G39C | ≤ 0.5
73 | G25A A36U C49U | 0.545
74 | C24U U35C C55G A70U | 0.569
75 | G25A C29U C49U C61A | ≤ 0.5
76 | C24U U26C C49U | 0.692
77 | C24U G68A | 0.697
78 | C24U A45G A65G | 0.757
79 | C24U U32G A69C A70U | ≤ 0.5
80 | C24U C34U G41A | 0.539
81 | C24U A43U C66U | 0.801
82 | C24U A43G A69U | 0.819
83 | C24U A45U A57C G68A | ≤ 0.5
84 | C24U G39A A70C | 0.668
